# Measured values from ChEMBL document CHEMBL1629690, “Development of hexadecyloxypropyl tenofovir (CMX157) for treatment of infection caused by wild-type and nucleoside/nucleotide-resistant HIV” (Antimicrob Agents Chemother, 2010).
# Assays:
# [1] = system: PBMC; assay: Cellular uptake in PHA/IL-2-stimulated human PBMC at 1 uM after 24 hrs by MS/MS analysis; format: ADME, cell-based; settings: BLD = below limit of detection
# Procedure, shortened: (§1)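 PHA-stimulated (4 μg/ml PHA, 48 to 72 h; 20 U/ml rhIL-2) human PBMCs at 2 × 10^6 cells/ml in RPMI 1640 with 15% FBS, given tenofovir or prodrug (final 0.01 to 10 μM) for 24 h at 37°C. Cells washed three times in cold 0.9% NaCl, counted, and 1 × 10^7 cell aliquots pelleted. TFV, TFV-MP and TFV-PP were separated by ion-pairing reverse-phase LC and detected by positive-ion electrospray MS. Output is pmol per 10^6 cells.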
# [2] = system: PBMC; assay: Cellular uptake in human PBMC at 1 uM after 24 hrs by MS/MS analysis; format: ADME, cell-based
# Procedure, shortened: (§2)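 Human PBMCs, unstimulated or PHA/IL-2-stimulated, at 2 × 10^6 cells/ml in RPMI 1640 with 15% FBS, exposed 24 h at 37°C to final 0.01, 0.1, 1.0 or 10 μM of the prodrug, or 1.0 or 10 μM tenofovir. After cold saline washes the cells were counted and 1 × 10^7-cell pellets made. TFV, TFV-MP and TFV-PP were measured by ion-pairing LC with positive-ion electrospray MS as pmol/10^6 cells.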
# [3] = system: PBMC; assay: Cellular uptake in PHA/IL-2-stimulated human PBMC at 10 uM after 24 hrs by MS/MS analysis; format: ADME, cell-based; procedure, shortened: as §1
# [4] = system: Human immunodeficiency virus 1; assay: Antiviral activity against HIV1 isolate JR-CSF infected in human PBMC after 48 to 72 hrs by MTS assay in presence of 15% human serum; format: functional; settings: Human immunodeficiency virus 1, JRCSF ISOLATE
# Procedure, shortened: (§3)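 This is the PHA/IL-2 PBMC assay run with JR-CSF preincubated with 8 × 10^6 pooled cells for 1 h at 37°C. Cells were then spinoculated at 200 × g for 1 h and held 2 h more. Infected cells (2.5 × 10^4) were added, without virus washout, to wells holding uninfected PBMCs and compound. Medium had 15% FBS, plus 0, 10, 15, 20 or 30% human serum.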
# [5] = system: Human immunodeficiency virus 1; assay: Antiviral activity against HIV1 subtype B isolate 96USHIPS7 infected in human PBMC after 48 to 72 hrs by MTS assay; format: functional, organism-based; settings: Human immunodeficiency virus 1, isolate 96USHIPS7
# Procedure, shortened: (§4)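 Fresh donor PBMCs, HIV- and HBV-seronegative, were stimulated with 4 μg/ml PHA for 48 to 72 h and kept on 20 U/ml rhIL-2. Cells pooled from at least two donors were seeded at 5 × 10^4 per well and infected at MOI ~0.1. Nine compound concentrations were run in triplicate wells for 7 days.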
# [6] = system: Human immunodeficiency virus 1; assay: Antiviral activity against HIV1 isolate JR-CSF infected in human PBMC after 48 to 72 hrs by MTS assay in presence of 10% human serum; format: functional; settings: Human immunodeficiency virus 1, JRCSF ISOLATE; procedure, shortened: as §3
# [7] = system: PBMC; assay: Cellular uptake in PHA/IL-2-stimulated human PBMC at 0.01 uM assessed as TFV-diphosphate after 24 hrs by MS/MS analysis; format: ADME, cell-based
# Procedure, shortened: (§5)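 PHA/IL-2-stimulated PBMCs at 2 × 10^6 cells/ml (5 × 10^7 per flask) were exposed for 24 h at 37°C. Cells were washed three times in cold 0.9% NaCl and counted by trypan blue. Aliquots of 1 × 10^7 cells were pelleted. TFV, TFV-MP and TFV-PP were separated by ion-pairing reverse-phase gradient LC and detected by positive electrospray. Results are given as pmol/10^6 cells.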
# [8] = system: PBMC; assay: Cellular uptake in PHA/IL-2-stimulated human PBMC at 1 uM assessed as TFV level after 24 hrs by MS/MS analysis; format: ADME, cell-based; procedure, shortened: as §1
# [9] = system: Human immunodeficiency virus 1; assay: Antiviral activity against HIV1 subtype B isolate Ba-L infected in human PBMC after 48 to 72 hrs by MTS assay; format: functional, organism-based; settings: Human immunodeficiency virus 1, isolate Ba-L; procedure, shortened: as §4
# [10] = system: Human immunodeficiency virus 1; assay: Antiviral activity against HIV1 isolate JR-CSF infected in human MDM […] by MTS assay; format: functional; settings: Human immunodeficiency virus 1, JRCSF ISOLATE
# [11] = system: PBMC; assay: Cellular uptake in human PBMC at 0.1 uM assessed as TFV-monophosphate after 24 hrs by MS/MS analysis; format: ADME, cell-based; settings: BLD = below limit of detection; procedure, shortened: as §2
# [12] = system: PBMC; assay: Cellular uptake in PHA/IL-2-stimulated human PBMC at 0.01 uM assessed as TFV-monophosphate after 24 hrs by MS/MS analysis; format: ADME, cell-based; settings: BLD = below limit of detection; procedure, shortened: as §5
# [13] = system: Human immunodeficiency virus 1; assay: Antiviral activity against HIV1 isolate JR-CSF infected in human PBMC after 48 to 72 hrs by MTS assay in presence of 30% human serum; format: functional; settings: Human immunodeficiency virus 1, JRCSF ISOLATE; procedure, shortened: as §3
# [14] = system: PBMC; assay: Cellular uptake in PHA/IL-2-stimulated human PBMC at 0.01 uM assessed as TFV level after 24 hrs by MS/MS analysis; format: ADME, cell-based; settings: BLD = below limit of detection; procedure, shortened: as §5
# [15] = system: PBMC; assay: Cellular uptake in PHA/IL-2-stimulated human PBMC at 0.1 uM assessed as TFV-diphosphate after 24 hrs by MS/MS analysis; format: ADME, cell-based; procedure, shortened: as §5
# [16] = system: Human immunodeficiency virus 1; assay: Antiviral activity against HIV1 subtype B isolate Ba-L infected in human MDM […] by MTS assay; format: functional, organism-based; settings: Human immunodeficiency virus 1, isolate Ba-L
# [17] = system: PBMC; assay: Cellular uptake in PHA/IL-2-stimulated human PBMC at 0.1 uM assessed as TFV-monophosphate after 24 hrs by MS/MS analysis; format: ADME, cell-based; settings: BLD = below limit of detection; procedure, shortened: as §5
# [18] = system: Human immunodeficiency virus 1; assay: Antiviral activity against HIV1 isolate JR-CSF infected in human PBMC after 48 to 72 hrs by MTS assay in presence of 20% human serum; format: functional; settings: Human immunodeficiency virus 1, JRCSF ISOLATE; procedure, shortened: as §3
# [19] = system: Human immunodeficiency virus 1; assay: Antiviral activity against HIV1 subtype C isolate 93MW959 infected in human PBMC after 48 to 72 hrs by MTS assay; format: functional, organism-based; settings: Human immunodeficiency virus 1, isolate 93MW959; procedure, shortened: as §4
# [20] = system: Human immunodeficiency virus 1; assay: Antiviral activity against HIV1 subtype B isolate 92TH014 infected in human MDM […] by MTS assay; format: functional, organism-based; settings: Human immunodeficiency virus 1, isolate 92TH014
# [21] = system: PBMC; assay: Cellular uptake in human PBMC at 0.01 uM assessed as TFV-diphosphate after 24 hrs by MS/MS analysis; format: ADME, cell-based; procedure, shortened: as §2
# [22] = system: Human immunodeficiency virus 1; assay: Antiviral activity against HIV1 subtype C isolate 91IN101 infected in human PBMC after 48 to 72 hrs by MTS assay; format: functional, organism-based; settings: Human immunodeficiency virus 1, isolate 93IN101; in the assay text read “93IN101” for “91IN101”; procedure, shortened: as §4
# [23] = system: PBMC; assay: Cellular uptake in PHA/IL-2-stimulated human PBMC at 10 uM assessed as TFV level after 24 hrs by MS/MS analysis; format: ADME, cell-based; procedure, shortened: as §1
# [24] = system: Human immunodeficiency virus 1; assay: Antiviral activity against HIV1 subtype B isolate 92BR014 infected in human PBMC after 48 to 72 hrs by MTS assay; format: functional, organism-based; settings: Human immunodeficiency virus 1, isolate 92BR014; procedure, shortened: as §4
# [25] = system: Human immunodeficiency virus 1; assay: Antiviral activity against HIV1 group O isolate BCF03 infected in human PBMC after 48 to 72 hrs by MTS assay; format: functional, organism-based; settings: Human immunodeficiency virus 1, isolate BCF03; procedure, shortened: as §4
smiles,measurement,setting,value
C[C@H](Cn1cnc2c(N)ncnc21)OCP(=O)(O)O [TENOFOVIR ANHYDROUS],Drug uptake,[1],BLD
same,Drug uptake,[2],Not Active
same,Drug uptake,[3],0.09 pmol/10^6 cells
CCCCCCCCCCCCCCCCOCCCOP(=O)(O)CO[C@H](C)Cn1cnc2c(N)ncnc21 [TENOFOVIR EXALIDEX],EC50,[4],6.4 nM
same,EC50,[5],1.5 nM
same,EC50,[6],4.6 nM
same,Drug uptake,[7],0.07 pmol/10^6 cells
same,Drug uptake,[8],0.56 pmol/10^6 cells
same,EC50,[9],1.5 nM
same,EC50,[10],3.1 nM
same,Drug uptake,[11],BLD
same,Drug uptake,[12],BLD
same,EC50,[13],16 nM
same,Drug uptake,[14],BLD
same,Drug uptake,[15],0.25 pmol/10^6 cells
same,EC50,[16],3.1 nM
same,Drug uptake,[17],BLD
same,EC50,[18],11 nM
same,EC50,[19],2.8 nM
same,EC50,[20],3.1 nM
same,Drug uptake,[21],0.07 pmol/10^6 cells
same,EC50,[22],2.8 nM
same,Drug uptake,[23],1.9 pmol/10^6 cells
same,EC50,[24],1.5 nM
same,EC50,[25],5 nM
